Results from ChEMBL document CHEMBL1131596, “Novel potent nonpeptide aminopeptidase N inhibitors with a cyclic imide skeleton” (J Med Chem, 1998).

Experiments:
Aminopeptidase N = Aminopeptidase N (Homo sapiens, UniProt P15144); assay: Inhibitory activity against aminopeptidase N assayed by the L-Ala-MCA method.
Dipeptidyl peptidase 4 = Dipeptidyl peptidase 4 (Homo sapiens, UniProt P27487); assay: Inhibitory activity against dipeptidyl peptidase IV (DPP- IV)
Summary of the method: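 Enzymatic activity was measured in intact cells (DPP-IV as a membrane-associated ecto enzyme) using glycyl-L-proline 4-methylcoumaryl-7-amide (Gly-Pro-AMC) as the substrate.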

Chain of Dipeptidyl peptidase 4 (P27487 whole entry): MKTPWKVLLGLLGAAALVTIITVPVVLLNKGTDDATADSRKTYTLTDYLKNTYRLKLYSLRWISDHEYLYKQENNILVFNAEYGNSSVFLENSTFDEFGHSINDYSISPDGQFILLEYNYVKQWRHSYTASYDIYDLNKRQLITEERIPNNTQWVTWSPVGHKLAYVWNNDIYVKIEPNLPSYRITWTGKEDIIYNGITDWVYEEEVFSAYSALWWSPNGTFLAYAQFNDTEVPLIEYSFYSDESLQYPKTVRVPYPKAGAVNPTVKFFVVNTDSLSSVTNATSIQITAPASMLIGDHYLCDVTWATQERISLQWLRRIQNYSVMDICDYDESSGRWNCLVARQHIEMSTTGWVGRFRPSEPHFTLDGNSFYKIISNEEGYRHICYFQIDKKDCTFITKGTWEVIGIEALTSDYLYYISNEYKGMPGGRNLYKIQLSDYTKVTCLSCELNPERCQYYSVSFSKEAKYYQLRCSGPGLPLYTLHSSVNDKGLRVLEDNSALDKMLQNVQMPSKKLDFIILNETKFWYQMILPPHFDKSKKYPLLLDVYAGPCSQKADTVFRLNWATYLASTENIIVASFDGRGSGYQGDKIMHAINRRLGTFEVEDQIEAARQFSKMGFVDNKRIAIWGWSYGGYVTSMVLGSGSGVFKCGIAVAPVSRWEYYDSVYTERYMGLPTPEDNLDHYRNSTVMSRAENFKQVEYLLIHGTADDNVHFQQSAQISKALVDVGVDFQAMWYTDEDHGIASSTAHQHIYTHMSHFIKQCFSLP
Chain of Aminopeptidase N (P15144 whole entry): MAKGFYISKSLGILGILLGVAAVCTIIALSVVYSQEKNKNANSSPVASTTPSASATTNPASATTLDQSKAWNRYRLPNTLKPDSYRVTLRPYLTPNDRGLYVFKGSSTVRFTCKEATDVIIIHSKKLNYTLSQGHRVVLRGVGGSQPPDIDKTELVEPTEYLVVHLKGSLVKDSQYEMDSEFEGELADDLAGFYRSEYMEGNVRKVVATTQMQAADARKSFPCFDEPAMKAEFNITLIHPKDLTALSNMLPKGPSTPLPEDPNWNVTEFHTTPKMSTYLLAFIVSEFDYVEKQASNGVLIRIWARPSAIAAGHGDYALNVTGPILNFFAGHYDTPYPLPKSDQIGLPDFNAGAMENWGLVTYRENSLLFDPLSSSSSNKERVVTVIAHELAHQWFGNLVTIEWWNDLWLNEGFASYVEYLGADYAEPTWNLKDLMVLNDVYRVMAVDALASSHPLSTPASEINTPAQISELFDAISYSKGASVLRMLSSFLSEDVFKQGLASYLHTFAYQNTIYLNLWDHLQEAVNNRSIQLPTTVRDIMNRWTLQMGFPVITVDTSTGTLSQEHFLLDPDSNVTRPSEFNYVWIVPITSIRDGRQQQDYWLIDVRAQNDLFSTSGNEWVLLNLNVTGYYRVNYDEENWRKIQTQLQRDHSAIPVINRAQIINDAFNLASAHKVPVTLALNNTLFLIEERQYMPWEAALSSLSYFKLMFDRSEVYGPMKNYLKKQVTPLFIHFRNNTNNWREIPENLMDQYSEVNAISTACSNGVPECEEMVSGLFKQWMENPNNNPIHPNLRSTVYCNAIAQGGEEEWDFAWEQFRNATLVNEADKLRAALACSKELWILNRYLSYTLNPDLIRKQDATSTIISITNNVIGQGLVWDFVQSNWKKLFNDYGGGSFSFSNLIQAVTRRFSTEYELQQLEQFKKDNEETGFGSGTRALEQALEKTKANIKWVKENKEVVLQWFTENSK

Compound | IC50 (Aminopeptidase N) [µM] | IC50 (Dipeptidyl peptidase 4) [µM]
Cc1cccc(C)c1N1C(=O)c2cccc(O)c2C1=O | 265 | 
Cc1cccc(C)c1N1C(=O)c2ccc(N)cc2C1=O |  | 87.9
O=C1Cc2ccccc2C(=O)N1c1c(Cl)cccc1Cl | 144 | > 327
CC(C)c1cccc(C(C)C)c1N1C(=O)Cc2ccccc2C1=O | 10.9 | > 311
CC(C)c1ccc(N2C(=O)Cc3ccccc3C2=O)cc1 | > 358 | > 358
Cc1ccc(C)c(N2C(=O)Cc3ccccc3C2=O)c1 | 60.3 | > 377
CCc1ccccc1N1C(=O)Cc2ccccc2C1=O | 67.1 | > 377
CCc1cccc(CC)c1N1C(=O)c2ccc([N+](=O)[O-])cc2C1=O | > 308 | > 308
CC(C)c1cccc(C(C)C)c1N1C(=O)c2cccc(O)c2C1=O |  | 43.6
CCc1cccc(CC)c1N1C(=O)Cc2ccccc2C1=O |  | > 341
COc1ccccc1N1C(=O)Cc2ccccc2C1=O | 110 | > 374
Cc1cccc(C)c1N1C(=O)c2ccccc2C1=O | > 398 | 
CC(C)c1cccc(C(C)C)c1N1C(=O)c2cc3ccccc3cc2C1=O | > 280 | 
CSc1ccccc1N1C(=O)Cc2ccccc2C1=O | 3.18 | > 353
Cc1ccc(N2C(=O)Cc3ccccc3C2=O)c(C)c1 | 187 | > 377
CC(C)c1cccc(C(C)C)c1N1C(=O)c2cccc(N)c2C1=O | 20.8 | 
CC(C)c1cccc(C(C)C)c1N1C(=O)c2ccc(N)cc2C1=O |  | 251
CC(C)c1cccc(C(C)C)c1N1C(=O)c2cccc([N+](=O)[O-])c2C1=O | > 284 | 
CC(C)C[C@H](NC(=O)C(O)[C@H](N)Cc1ccccc1)C(=O)O (single isomer, unassigned) [UBENIMEX] |  | > 324

Now from value to compound:

IC50 (Aminopeptidase N) [µM] | IC50 (Dipeptidyl peptidase 4) [µM] | Compound
 | 65.9 | CC(C)c1cccc(C(C)C)c1N1C(=O)c2ccc(O)cc2C1=O
> 376 | > 376 | Cc1cccc(C)c1N1C(=O)c2cccc(N)c2C1=O
 | 74.1 | Cc1cccc(C)c1N1C(=O)c2ccc(O)cc2C1=O
395 | > 421 | O=C1Cc2ccccc2C(=O)N1c1ccccc1
> 472 | 86.3 | O=C([C@@H]1CCCN1)N1CCC[C@H]1B(O)O
194 | > 358 | CC(C)c1ccccc1N1C(=O)Cc2ccccc2C1=O
303 | > 358 | CCc1cccc(CC)c1N1C(=O)c2ccccc2C1=O
23.4 | > 377 | Cc1cc(C)cc(N2C(=O)Cc3ccccc3C2=O)c1
 | 43.3 | CCc1cccc(CC)c1N1C(=O)c2ccc(O)cc2C1=O
113 | > 377 | Cc1cccc(N2C(=O)Cc3ccccc3C2=O)c1C
> 325 |  | CC(C)c1cccc(C(C)C)c1N1C(=O)c2ccccc2C1=O
> 284 |  | CC(C)c1cccc(C(C)C)c1N1C(=O)c2ccc([N+](=O)[O-])cc2C1=O
157 | > 377 | Cc1cccc(C)c1N1C(=O)Cc2ccccc2C1=O
0.83 | > 259 | CCCCC[C@H](CC(=O)NO)C(=O)N[C@H](C(=O)N1CCC[C@H]1CO)C(C)C [ACTINONIN]
